Bioassay records: PubChem BioAssay, Broad Institute
Compounds with a hit are over-represented: about 4% of the library has one in this group of screens.
C2C12 statin – suppressors of simvastatin-induced myotoxicity in C2C12 myotubes; ATP luminescence, 48 h; scaled: DMSO 0, geranylgeraniol control 100; rescue of ATP level, % at 7.49 µM; 0.78% of 330,000 active;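 active = mean ATP rescue above about 67%, or every replicate alone reaching that limit, limit read from the data, passing the limit was not always enough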;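 note: myotubes were challenged with 10 µM simvastatin during compound exposure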
FGF22 binding – binders of recombinant human FGF22 by thermal shift | AID 651658 | 1.5% of 340,000 active | activity (Tm shift, normalised), % at 9.99 µM | SYPRO orange fluorescence; percent of sucrose octasulfate shift, DMSO zero;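 active = mean Tm shift, scaled 0 neutral to 100 positive control, at about 1.3% or above, every replicate too, limit read from the data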
Target sequence (Q9HCT0 whole entry, looked up): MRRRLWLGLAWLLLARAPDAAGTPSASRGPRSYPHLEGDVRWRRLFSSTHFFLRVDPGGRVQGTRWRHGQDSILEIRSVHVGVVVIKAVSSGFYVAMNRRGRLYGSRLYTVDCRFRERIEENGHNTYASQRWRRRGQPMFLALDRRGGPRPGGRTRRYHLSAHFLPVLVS
E-selectin induc – induces E-selectin expression in human endothelial cells. P16581. HUVEC E-selectin immunofluorescence imaging; normalized: neutral wells 0, TNF-alpha wells 100. activation, % at 7.58 µM. 0.37% of 260,000 active;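 active = mean E-selectin-positive cell signal at least 10% of the positive control, reached in at least 60% of replicates, without over 20% cell loss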
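Read-out basis: % PE-positive cells; Test system: HUVEC primary endothelial cells; Technique: immunofluorescence imaging; Dosing: single-point compound dose.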
SIRT5 inh – sirtuin-5 (human) deacylase inhibition | Purified SirT5, succinyl-peptide AMC, trypsin-coupled fluorescence | 1.1% of 330,000 active | Q9NXA8 | inhibition, % at 15 µM; in the data active = inhibition above about 15%
Target sequence (Q9NXA8 whole entry, looked up): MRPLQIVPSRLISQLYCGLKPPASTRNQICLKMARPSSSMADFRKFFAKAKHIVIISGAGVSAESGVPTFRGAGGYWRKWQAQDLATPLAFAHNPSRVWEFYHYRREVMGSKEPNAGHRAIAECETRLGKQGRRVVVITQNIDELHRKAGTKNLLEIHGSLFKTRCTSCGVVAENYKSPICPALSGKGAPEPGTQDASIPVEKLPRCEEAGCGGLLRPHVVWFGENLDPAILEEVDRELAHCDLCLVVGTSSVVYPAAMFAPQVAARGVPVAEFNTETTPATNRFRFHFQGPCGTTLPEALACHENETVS
FN deposition inh – fibronectin deposition inhibition; 0.086% of 350,000 active; AID 743247; inhibition, % at 12.6 µM; AH1F fibroblasts, Alexa488-fibronectin deposition fluorescence, overnight;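 active = mean inhibition across replicates of 30% or more, regardless of how many single replicates reach that level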
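Assay system: AH1F fibroblasts assembling fluorescent fibronectin matrix; Amount: 10000 AH1F cells per well; Buffer or medium: DMEM, 2% serum; Probe or stimulus: Alexa488-fibronectin, 24 nM final in well; Doses: single compound dose, delivered by pin transfer; Incubation: 1 h adhesion, overnight exposure; Measured by: fluorescence 485/525 nm; Read-out: fibronectin deposition inhibition.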
Ecoli rRNA inh – selective bacterial rRNA inhibition in E. coli; GFP signal change (wild-type ribosome), % (test concentration not listed); 1.6% of 350,000 active; E. coli WT GFP vs humanized-ribosome RFP mutants, fluorescence, 24 h; stronger effect = lower value; DMSO median 0, no signal -100;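 active = significant combined selectivity score with lowered wild-type GFP, culture density cut under 30%, mutant RFP and density less affected; inactive = any of these conditions unmet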
Large screens that a line does not name were inactive.

O=C(NC1CC1)C1CCN(C2CCN(C(=O)CC3=CCCCC3)CC2)CC1	SIRT5 inh 28.9
COc1ccc2c3c([nH]c2c1)[C@@H](CO)N(S(C)(=O)=O)CC31CCN(C(=O)c2ccccc2)CC1	none (no result: C2C12 statin, SIRT5 inh, FN deposition inh)
C[C@@H]1CN([C@@H](C)CO)C(=O)c2cccc(NS(=O)(=O)c3ccc(F)cc3)c2O[C@@H]1CN(C)Cc1ccc(Oc2ccccc2)cc1	none (no result: FGF22 binding, SIRT5 inh, FN deposition inh)
O=C(Nc1cccc(Cl)c1)Nc1cccc(Cl)c1	none (no result: C2C12 statin, FGF22 binding, E-selectin induc, SIRT5 inh, Ecoli rRNA inh)
CN(C[C@@H]1N[C@H](CO)[C@@H]1c1ccc(C2=CCCC2)cc1)S(C)(=O)=O	SIRT5 inh 16
CN1C(=O)c2cc(NC(=O)C3CC3)ccc2OC[C@H]2O[C@@H](CC(=O)Nc3ccc(F)cc3)CC[C@@H]21	none (no result: SIRT5 inh)
COc1ccc(N2CCN(C(=O)c3cc4cc(Cl)ccc4[nH]3)CC2)cc1	SIRT5 inh 17.5
CC(C)(C)N(Cc1ccccc1)C(=O)c1ccc(Br)o1	SIRT5 inh 19
C[C@@H]1CN([C@H](C)CO)C(=O)c2cc(NC(=O)Cc3ccccc3)ccc2O[C@@H]1CN(C)Cc1ccc(C(=O)Nc2ccccc2N)cc1	none (no result: C2C12 statin, FN deposition inh)
O=c1[nH]c(CN2CCN(c3ccc(O)cc3)CC2)nc2scc(-c3ccc(Cl)cc3)c12	Ecoli rRNA inh -24 (no result: C2C12 statin)
COc1ccc(C(NC(=O)C2CCN(CCOc3ccc(Cl)cc3Cl)CC2)c2ccccc2C)cn1 (centres undefined)	Ecoli rRNA inh -28.8 (no result: SIRT5 inh)
Cc1cc(N)n(-c2ccc(Oc3ccccc3)c(S(=O)(=O)O)c2)n1	SIRT5 inh 47 (no result: C2C12 statin, E-selectin induc)
CO[C@@H]1CC[C@H]2CCN(C)C(=O)C[C@H](c3ccccc3)CN(C)C(=O)c3cccc(C#N)c3OC[C@H]1O2	none
O=C(NCc1ccncc1)c1ccc(N2CCCC2)c([N+](=O)[O-])c1	none (no result: C2C12 statin, E-selectin induc, FN deposition inh)
COc1ccc(S(=O)(=O)N(C)C[C@@H]2Oc3c(NS(=O)(=O)c4ccc(F)cc4)cccc3C(=O)N([C@H](C)CO)C[C@@H]2C)cc1	E-selectin induc 62.2 (no result: SIRT5 inh, FN deposition inh)
CCCC#Cc1ccc([C@@H]2[C@H]3CN(S(=O)(=O)c4ccccc4C)CCCCN3[C@H]2CO)cc1	none (no result: C2C12 statin, FN deposition inh)
CNC[C@H]1Oc2ccc(NC(=O)Nc3ccc(F)cc3)cc2C(=O)N([C@H](C)CO)C[C@@H]1C	none
O=C(Nc1cccc(C(F)(F)F)c1)c1ccc(-n2cncn2)nc1	FGF22 binding 43 (no result: C2C12 statin, E-selectin induc, Ecoli rRNA inh)
Cc1cc(Cl)ccc1C(=O)C1CCCN(C(=O)c2cc(C(C)C)no2)C1 (centres undefined)	Ecoli rRNA inh -36.8
Cc1ccc(-c2csc(NC(=O)c3ccc([N+](=O)[O-])o3)n2)cc1	C2C12 statin 91
CC1CCC(C(O)(C(=O)c2ccccc2)c2ccccc2)C(=O)C1 (centres undefined)	none
C[C@H]1CN([C@@H](C)CO)C(=O)c2cccc(NC(=O)Nc3ccc(F)cc3)c2O[C@H]1CN(C)S(=O)(=O)c1ccc(F)cc1	none (no result: FN deposition inh)
N#CC1(Nc2cccc(Cl)c2)CCCC1	FGF22 binding 43 (no result: SIRT5 inh)
COc1ccc(CCNC(=O)c2cc3c(=O)n4ccccc4nc3n(C3CCCCC3)c2=N)cc1	none (no result: E-selectin induc)
COc1cc2c(cc1OC)C(c1ccc3c(c1)Cc1ccccc1-3)OC(=O)C2 (centres undefined)	Ecoli rRNA inh -23 (no result: SIRT5 inh)
O=[N+]([O-])c1ccc(Cc2ccccn2)cc1	none
O=C(Nc1cccc(Cl)c1)N1C[C@H]2[C@@H](c3ccccc31)[C@@H](CO)N2C(=O)c1cccnc1	none (no result: FGF22 binding, FN deposition inh)
Cc1cn2c(N)c(C=C3C=C(Cl)C(=O)C(Cl)=C3)c(=O)nc2s1	E-selectin induc 141.9, SIRT5 inh 20.3 (no result: C2C12 statin)
COC(=O)c1cc(NC(=O)Nc2cccc(Cl)c2)ccc1Cl	Ecoli rRNA inh -51 (no result: E-selectin induc, FN deposition inh)
CCOC(=O)N1CCN(C(=O)CNC(=O)Cn2cnc3ccccc3c2=O)CC1	FGF22 binding 44
Cn1c(N)c(S(=O)(=O)NCc2ccccc2)c(=O)n(C)c1=O	none
CC(C)NC(=O)N(C)C[C@H]1OCCCC[C@H](C)Oc2ccc(NS(=O)(=O)c3cn(C)cn3)cc2C(=O)N([C@@H](C)CO)C[C@H]1C	none (no result: C2C12 statin, E-selectin induc)
N=C1S/C(=C\c2ccco2)C(=O)N1c1nccs1	none
Cc1noc(C)c1NC(=O)Nc1cccc2c1O[C@@H](CN(C)Cc1ccncc1)[C@@H](C)CN([C@H](C)CO)C2=O	none (no result: E-selectin induc, FN deposition inh)
CCN(CC)S(=O)(=O)c1cc(NS(=O)(=O)c2cccc(Cl)c2Cl)ccc1C	Ecoli rRNA inh -38.0 (no result: C2C12 statin)
O=C(C[C@@H]1CC[C@H](NC(=O)CCN2CCCCC2)[C@@H](CO)O1)Nc1ccc(-c2ccccc2)cc1	none
Cc1ccc(NC(=S)Nc2ccc(OC(F)F)c(Cl)c2)cc1Cl	none
COc1ccc(S(=O)(=O)N(C)C[C@@H]2Oc3c(NC(=O)c4cnccn4)cccc3C(=O)N([C@H](C)CO)C[C@H]2C)cc1	none (no result: FN deposition inh)
CCCC#Cc1ccc2c(c1)O[C@H](CN(C)S(=O)(=O)c1cccc(OC)c1)[C@@H](C)CN([C@H](C)CO)S2(=O)=O	none (no result: FGF22 binding, SIRT5 inh)
C[C@@H]1CN([C@@H](C)CO)C(=O)c2cc(-c3cccc(C#N)c3)cnc2O[C@H]1CN(C)Cc1ccncc1	none
COCc1cc(C)n(CC(=O)N2CCCC2)c(=O)c1C#N	none (no result: C2C12 statin, FGF22 binding, E-selectin induc, SIRT5 inh, Ecoli rRNA inh)
Cc1noc(C)c1NC(=O)Nc1ccc2c(c1)CC(=O)N([C@@H](C)CO)C[C@H](C)[C@H](CN(C)Cc1ccc(Oc3ccccc3)cc1)O2	E-selectin induc 399 (no result: SIRT5 inh, FN deposition inh)
COc1ccc(NC(=O)N(C)C[C@@H]2Oc3ccc(NC(=O)c4ccncc4)cc3CC(=O)N([C@H](C)CO)C[C@@H]2C)cc1	E-selectin induc 226 (no result: FN deposition inh)
COc1ccccc1CN1CC(C(=O)N(C)CCCn2nc(C)cc2C)CCC1=O (centres undefined)	none (no result: C2C12 statin, FN deposition inh)
CC(CC(=O)N1CCN(c2ccc(C(F)(F)F)cn2)CC1)n1ccnc1 (centres undefined)	FGF22 binding 43 (no result: C2C12 statin)
COc1ccc(-c2cnc3c(c2)C(=O)N([C@@H](C)CO)C[C@H](C)[C@@H](CN(C)S(C)(=O)=O)O3)cc1	none
CCNC(=O)C[C@@H]1CC[C@@H]2[C@H](COc3ccc(NC(=O)c4ccccc4)cc3C(=O)N2C)O1	none (no result: FGF22 binding)
COc1ccc(/[N+]([O-])=C/c2ccoc2)cc1	FGF22 binding 45
C[C@H](CO)N1C[C@H](C)[C@H](CN(C)C(=O)Nc2ccc(C(F)(F)F)cc2)OCCCC[C@H](C)Oc2ccc(NC(=O)c3ccccc3)cc2C1=O	C2C12 statin 112 (no result: FN deposition inh)
C=CCn1c(SCC(=O)NNC(=S)Nc2ccccc2)nnc1-c1ccccc1	Ecoli rRNA inh -16
O=S1(=O)N[C@@H](Cc2ccccc2)COc2cccc(N3CCCC3)c21	SIRT5 inh 23.2 (no result: C2C12 statin)
